For one series, the system named is SH-SY5Y. Put plainly: Neuroprotective activity against t-BuOOH-induced oxidative stress in human SH-SY5Y cells assessed as inhibition ROS accumulation pre-incubated for 24 hrs before t-BuOOH challnge for 30 mins by DCFH-DA probe based fluorescence assay. It counts as functional, cell-based. Summed up: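 SH-SY5Y cells; test agents at 1–0.01 µM, oxidative stress induced by tert-butyl hydroperoxide; intracellular ROS read by DCFH-DA fluorescence; at least three independent experiments in sextuplicate; EC50 derived.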

The test system of series [1] is PC-12. Put plainly: Cytotoxicity against rat undifferentiated PC12 cells at 0.5 to 50 uM after 72 hrs by MTT assay. The class given is cell-based. To be noted: pc-12, 72 h.
Series [2] is described as follows: Permeability of compound at 100 ug/ml after 10 hrs by PAMPA assay. Particulars: read-out: permeability. The class given is ADME. A general note: PAMPA measures passive passage across an artificial lipid membrane.
Series [3] concerns PC-12. Put plainly: Induction of rat PC12 cell proliferation at 0.5 to 50 uM after 72 hrs by microscopic analysis. It counts as functional, cell-based. An outline of the steps: (§1)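 Undifferentiated PC12 cells cultured 72 h with compound at 0.5–50 µM (images at 10 µM) or with NGF 50 ng/ml, then examined under a digital microscope.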
In series [4] the test system is PC-12. Put plainly: Induction of rat PC12 cell proliferation at 10 uM after 72 hrs by microscopic analysis. The class given is functional, cell-based. An outline of the steps:
as §1

Series [5] is described as follows: Metabolic stability in Sprague-Dawley rat liver microsomes assessed as metabolic rate constant at 100 uM up to 180 mins by HPLC-UV analysis. Particulars: 3 h.
Series [6] can be described thus: Half life in Sprague-Dawley rat liver microsomes at 100 uM up to 180 mins by HPLC-UV analysis. To be noted: microsomes. In general terms: Liver microsomes are a subcellular fraction often used to study metabolism.

The structures appear in SMILES notation. The source made the active and inactive calls.

From ChEMBL document CHEMBL4118104, “Design, Synthesis, and Evaluation of Orally Bioavailable Quinoline-Indole Derivatives as Innovative Multitarget-Directed Ligands: Promotion of Cell Proliferation in the Adult Murine Hippocampus for the Treatment of Alzheimer's Disease” (J Med Chem, 2018) come the findings set out here.

What is called EC50 is the concentration that produces a half-maximal response. Regarding `Oc1c(Cl)cc(Cl)c2ccc(-c3cc4cc5c(cc4[nH]3)OCO5)nc12`, in the series on SH-SY5Y, the EC50 turned out to be 330 nM. The Activity result with PC-12 [1] is on record as “Non-Toxic”. Further, the Papp at 10 h, 100 ug/ml in series [2] was 4.9 ×10⁻⁶ cm/s.
The matching figures for `Oc1cccc2ccc(-c3cc4ccc5c(c4[nH]3)OCO5)nc12` [listing 1 of 2 here]: 260 nM, “Non-Toxic” and 5.9 ×10⁻⁶ cm/s.
Turning to `Oc1cccc2ccc(-c3cc4cc(Cl)ccc4[nH]3)nc12`, the Activity entry with PC-12 [1] is recorded as “Toxic”. For the same molecule, the Papp at 10 h, 100 ug/ml in series [2] was 9.8 ×10⁻⁶ cm/s.
For the molecule `Oc1cccc2ccc(-c3cc4ccccc4[nH]3)nc12`, the Papp at 10 h, 100 ug/ml in series [2] worked out at 8 ×10⁻⁶ cm/s.
Same read-out and setting: the result for `COc1cc2cc(-c3ccc4cccc(O)c4n3)[nH]c2cc1OC` reads 5.2 ×10⁻⁶ cm/s.
Regarding `COc1cc2[nH]c(-c3ccc4c(Cl)cc(Cl)c(O)c4n3)cc2cc1O`, the outcome in the series on PC-12 [3] was inactive. The Papp at 10 h, 100 ug/ml in series [2] turned out to be 8.4 ×10⁻⁶ cm/s.
Regarding `COc1cc2[nH]c(-c3ccc4cccc(O)c4n3)cc2cc1O`, the Papp at 10 h, 100 ug/ml in series [2] was 12.1 ×10⁻⁶ cm/s.
As for `Oc1c(Cl)cc(Cl)c2ccc(-c3cc4cc(Cl)ccc4[nH]3)nc12` [listing 1 of 2 here], the EC50 in the series with SH-SY5Y came out at 820 nM. In the series on PC-12 [1], the Activity result was “Non-Toxic”. Besides, the Papp at 10 h, 100 ug/ml in series [2] is 5.6 ×10⁻⁶ cm/s.
Regarding `Oc1ccc2[nH]c(-c3ccc(O)c4ncccc34)cc2c1`, the Activity entry with PC-12 [1] was “Toxic”. Moreover, in series [2], the Papp at 10 h, 100 ug/ml came out at 9.1 ×10⁻⁶ cm/s.
`CN(C)CCCN1c2ccccc2Sc2ccc(Cl)cc21` [CHLORPROMAZINE]: the Papp at 10 h, 100 ug/ml in series [2] came out at 5.9 ×10⁻⁶ cm/s.
On to `Oc1ccc2[nH]c(-c3ccc4cccc(O)c4n3)cc2c1`, for which the Activity entry with PC-12 [1] was “Toxic”. Moreover, in series [2], the Papp at 10 h, 100 ug/ml stood at 14.8 ×10⁻⁶ cm/s.
The matching figures for `Oc1ccc2[nH]c(-c3cc(Cl)c(O)c4ncccc34)cc2c1`: “Toxic” and 6.8 ×10⁻⁶ cm/s.
Regarding `Oc1c(Cl)cc(Cl)c2ccc(-c3cc4cc(Cl)ccc4[nH]3)nc12` [listing 2 of 2 here], the result with PC-12 [3] and in the series on PC-12 [4] was Active.
Turning to `Oc1cccc2ccc(-c3cc4cc(F)ccc4[nH]3)nc12`, the Papp at 10 h, 100 ug/ml in series [2] was determined as 10.6 ×10⁻⁶ cm/s.
Consider `Oc1c(Cl)cc(Cl)c2ccc(-c3cc4cc(F)ccc4[nH]3)nc12`, for which the outcome in the series with PC-12 [3] was inactive. In addition, the Papp at 10 h, 100 ug/ml in series [2] was 5.3 ×10⁻⁶ cm/s.
For the molecule `C[C@]12CC[C@H]3[C@@H](CCC4=CC(=O)CC[C@@]43C)[C@@H]1CC[C@@H]2O` [TESTOSTERONE], in series [5], the K was found to be 0.3132 min⁻¹.
Consider `Oc1ccc2[nH]c(-c3ccc4c(Cl)cc(Cl)c(O)c4n3)cc2c1`, for which the EC50 in the series on SH-SY5Y stood at 100 nM. Also, the Activity result in the series on PC-12 [1] was “Non-Toxic”. Moreover, the Papp at 10 h, 100 ug/ml in series [2] was found to be 10.2 ×10⁻⁶ cm/s.
With `Oc1c(Cl)cc(Cl)c2ccc(-c3cc4ccccc4[nH]3)nc12`, the result in the series with PC-12 [3] was inactive. The Papp at 10 h, 100 ug/ml in series [2] is 6.6 ×10⁻⁶ cm/s.
`Oc1ccc(-c2cc3ccccc3[nH]2)c2cccnc12`: in the series on PC-12 [1], the Activity result was “Toxic”. Further, the Papp at 10 h, 100 ug/ml in series [2] is 12.8 ×10⁻⁶ cm/s.
With `Oc1cccc2ccc(-c3cc4ccc5c(c4[nH]3)OCO5)nc12` [listing 2 of 2 here], the result in the series on PC-12 [3] and in the series with PC-12 [4] was Active.
For orientation: half-life means the time needed for the level to fall by half in the phase considered. High values mean slow decline, low ones rapid decline. Consider `COc1cc2c(cc1OC)C(=O)C(CC1CCN(Cc3ccccc3)CC1)C2` (configuration not stated) [DONEPEZIL], for which the K in series [5] amounted to 0.00889 min⁻¹. In series [6], this molecule came in with a half-life at 3 h, 100 µM of 1.3 h.
On to `COc1cc2cc(-c3ccc4c(Cl)cc(Cl)c(O)c4n3)[nH]c2cc1OC`, for which the Activity entry in the series on PC-12 [1] is “Toxic”. In addition, the Papp at 10 h, 100 ug/ml in series [2] was 3.9 ×10⁻⁶ cm/s.
